Experimental data reported in ChEMBL document CHEMBL3608260 (Bioorg Med Chem Lett, 2015).
Non-standard residues stand in square brackets, D forms with d. Residues, ends and D or L forms follow the SMILES beside them. *: point of attachment. OBzl(3,5-(CF3)2) = FC(F)(F)c1cc(CO*)cc(C(F)(F)F)c1; Phe(4-Cl) = N[C@@H](Cc1ccc(Cl)cc1)C(=O)O; Phe(4-F) = N[C@@H](Cc1ccc(F)cc1)C(=O)O; Nle = CCCC[C@H](N)C(=O)O; βAla = NCCC(=O)O

Columns and labels:
[1] = target: T1, Delta-type opioid receptor (Homo sapiens, UniProt P41143); assay: Displacement of [3H]-DPDPE from human delta opioid receptor transfected in HN9.10 cells; assay type: cell-based
T1 sequence (P41143 whole entry): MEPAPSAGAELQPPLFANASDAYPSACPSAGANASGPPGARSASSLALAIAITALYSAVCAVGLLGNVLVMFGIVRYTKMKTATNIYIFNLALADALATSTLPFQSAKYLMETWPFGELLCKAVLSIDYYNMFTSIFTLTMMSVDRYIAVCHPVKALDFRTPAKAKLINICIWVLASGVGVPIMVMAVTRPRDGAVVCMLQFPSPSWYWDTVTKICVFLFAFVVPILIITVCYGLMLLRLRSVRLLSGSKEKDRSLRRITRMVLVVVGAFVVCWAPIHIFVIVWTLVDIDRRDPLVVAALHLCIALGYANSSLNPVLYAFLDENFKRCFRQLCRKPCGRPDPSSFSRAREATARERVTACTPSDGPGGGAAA

[2] = Selectivity ratio of Ki for rat mu opioid receptor to Ki for human delta opioid receptor
[3] = target: T1, Delta-type opioid receptor; assay: Agonist activity at human delta opioid receptor transfected in HN9.10 cells by [35S]GTPgammaS binding assay; assay type: functional, cell-based
Method in brief: (§1)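 Membranes from transfected HN9.10 cells constitutively expressing human DOR or rat MOR. EC50 comes from non-linear regression of at least two independent experiments in duplicate. Emax = [Total bound − Basal]/[Basal − Non-specific] × 100.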

[4] = target: Mu-type opioid receptor (Rattus norvegicus) (UniProt P33535); assay: (§2) Agonist activity at rat mu opioid receptor transfected in HN9.10 cells by [35S]GTPgammaS binding assay; assay type: functional, cell-based; method in brief: as §1
Sequence of Mu-type opioid receptor (Rattus norvegicus) (P33535 whole entry): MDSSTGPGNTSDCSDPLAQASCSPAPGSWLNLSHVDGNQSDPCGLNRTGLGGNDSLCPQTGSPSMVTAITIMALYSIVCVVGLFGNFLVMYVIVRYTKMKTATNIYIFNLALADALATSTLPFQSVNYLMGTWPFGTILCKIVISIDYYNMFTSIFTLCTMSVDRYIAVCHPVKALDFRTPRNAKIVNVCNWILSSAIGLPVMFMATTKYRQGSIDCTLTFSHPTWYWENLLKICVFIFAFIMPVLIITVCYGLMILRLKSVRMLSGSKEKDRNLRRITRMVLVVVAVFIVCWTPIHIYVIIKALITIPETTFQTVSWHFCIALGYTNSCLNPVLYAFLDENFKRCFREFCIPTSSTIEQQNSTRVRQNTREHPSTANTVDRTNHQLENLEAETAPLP

Substance-P receptor = Substance-P receptor (Rattus norvegicus, UniProt P14600); assay: Displacement of [3H]-substance P from rat NK1 receptor transfected in CHO cells; assay type: cell-based
Sequence of Substance-P receptor (P14600 whole entry): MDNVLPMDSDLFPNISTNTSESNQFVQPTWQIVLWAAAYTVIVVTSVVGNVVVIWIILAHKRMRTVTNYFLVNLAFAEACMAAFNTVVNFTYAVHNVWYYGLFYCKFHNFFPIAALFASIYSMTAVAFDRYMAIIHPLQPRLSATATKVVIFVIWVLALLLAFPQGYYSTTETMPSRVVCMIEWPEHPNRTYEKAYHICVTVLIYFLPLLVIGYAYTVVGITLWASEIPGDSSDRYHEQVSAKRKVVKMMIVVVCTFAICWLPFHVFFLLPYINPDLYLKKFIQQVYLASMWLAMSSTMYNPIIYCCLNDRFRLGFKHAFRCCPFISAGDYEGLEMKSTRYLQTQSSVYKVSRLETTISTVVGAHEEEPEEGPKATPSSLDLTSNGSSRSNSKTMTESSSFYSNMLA

[5] = Ratio of Ki for rat NK1 receptor to Ki for human NK1 receptor
[6] = target: Substance-P receptor (Cavia porcellus) (UniProt P30547); assay: Antagonist activity at NK1 receptor in guinea pig ileum assessed as inhibition of substance P-induced muscle contraction in presence of naloxone; assay type: tissue-based
Sequence of Substance-P receptor (Cavia porcellus) (P30547 whole entry): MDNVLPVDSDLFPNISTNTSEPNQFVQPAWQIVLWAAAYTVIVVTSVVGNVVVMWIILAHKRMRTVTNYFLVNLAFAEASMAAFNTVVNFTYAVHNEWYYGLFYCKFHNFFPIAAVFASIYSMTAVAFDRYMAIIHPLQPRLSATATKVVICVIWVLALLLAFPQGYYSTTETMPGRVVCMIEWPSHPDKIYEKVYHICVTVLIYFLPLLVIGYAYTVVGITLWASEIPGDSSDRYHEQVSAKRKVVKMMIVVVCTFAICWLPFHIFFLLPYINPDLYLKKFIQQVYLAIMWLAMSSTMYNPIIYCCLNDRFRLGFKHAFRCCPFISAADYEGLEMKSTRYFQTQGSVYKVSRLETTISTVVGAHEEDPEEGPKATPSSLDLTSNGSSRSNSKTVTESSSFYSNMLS

Mu-type opioid receptor [7] = target: Mu-type opioid receptor (Cavia porcellus, UniProt P97266); assay: Agonist activity at mu opioid receptor in guinea pig ileum assessed as inhibition of electrically-stimulated muscle contraction; assay type: tissue-based
Sequence of Mu-type opioid receptor (Cavia porcellus, UniProt P97266) (P97266 whole entry): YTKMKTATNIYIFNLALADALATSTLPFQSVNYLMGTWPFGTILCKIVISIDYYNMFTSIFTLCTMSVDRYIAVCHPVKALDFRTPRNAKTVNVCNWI
Method in brief: (§3)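 Electrically stimulated isolated tissue (mouse vas deferens or guinea pig ileum).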

[8] = target: Delta-type opioid receptor (Mus musculus, UniProt P32300); assay: Agonist activity at delta opioid receptor in mouse vas deferens assessed as inhibition of electrically-stimulated muscle contraction; method in brief: as §3
Sequence of Delta-type opioid receptor (Mus musculus, UniProt P32300) (P32300 whole entry): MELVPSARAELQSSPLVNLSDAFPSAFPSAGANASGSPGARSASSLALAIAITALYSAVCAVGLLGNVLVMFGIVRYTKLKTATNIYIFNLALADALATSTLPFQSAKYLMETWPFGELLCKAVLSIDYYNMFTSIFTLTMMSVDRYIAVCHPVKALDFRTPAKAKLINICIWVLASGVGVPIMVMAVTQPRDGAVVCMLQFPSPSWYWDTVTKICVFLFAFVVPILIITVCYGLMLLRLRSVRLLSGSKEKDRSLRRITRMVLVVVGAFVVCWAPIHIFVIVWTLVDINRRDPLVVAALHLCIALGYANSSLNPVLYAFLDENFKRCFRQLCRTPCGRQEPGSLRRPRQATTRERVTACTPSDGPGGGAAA

Mu-type opioid receptor [9] = target: Mu-type opioid receptor (Rattus norvegicus, UniProt P33535); assay: as §2; assay type: functional, cell-based; method in brief: as §1
Sequence of Mu-type opioid receptor (Rattus norvegicus, UniProt P33535) (P33535 whole entry): as the sequence (P33535 whole entry) above

[10] = target: Delta-type opioid receptor (Mus musculus) (UniProt P32300); assay: Agonist activity at delta opioid receptor in mouse vas deferens assessed as inhibition of electrically-stimulated muscle contraction at 1 uM relative to control
Sequence of Delta-type opioid receptor (Mus musculus) (P32300 whole entry): as the sequence (P32300 whole entry) above

[11] = target: Mu-type opioid receptor (Cavia porcellus) (UniProt P97266); assay: Agonist activity at mu opioid receptor in guinea pig ileum assessed as inhibition of electrically-stimulated muscle contraction at 1 uM relative to control; assay type: tissue-based
Sequence of Mu-type opioid receptor (Cavia porcellus) (P97266 whole entry): as the sequence (P97266 whole entry) above

Structure (SMILES) | Emax [3] [%] | Emax [4] [%] | Ki (Substance-P receptor) [nM] | Ke [6] [nM] | further results
C[C@@H](NC(=O)[C@@H](N)Cc1ccc(O)cc1)C(=O)NCC(=O)N[C@@H](Cc1c[nH]c2ccccc12)C(=O)OCc1cc(C(F)(F)F)cc(C(F)(F)F)c1 (H-Y[dA]GW-{OBzl(3,5-(CF3)2)}) | 33 | 34 | 15 | 5 | Ki [1]: 310 nM; Ratio Ki [2]: 0.16; Ratio Ki [5]: 500; IC50 (Mu-type opioid receptor [7]): 840 nM
CCCC[C@H](NC(=O)[C@H](Cc1ccccc1)NC(=O)CNC(=O)[C@@H](C)NC(=O)[C@@H](N)Cc1ccc(O)cc1)C(=O)N[C@@H](Cc1c[nH]c2ccccc12)C(=O)OCc1cc(C(F)(F)F)cc(C(F)(F)F)c1 (H-Y[dA]GF[Nle]W-{OBzl(3,5-(CF3)2)}) |  |  |  | 13 | 
C[C@@H](NC(=O)[C@@H](N)Cc1ccc(O)cc1)C(=O)NCC(=O)N[C@@H](Cc1ccc(Cl)cc1)C(=O)NCC(=O)N[C@@H](Cc1c[nH]c2ccccc12)C(=O)OCc1cc(C(F)(F)F)cc(C(F)(F)F)c1 (H-Y[dA]G[Phe(4-Cl)]GW-{OBzl(3,5-(CF3)2)}) |  |  |  | 30 | 
C[C@@H](NC(=O)[C@@H](N)Cc1ccc(O)cc1)C(=O)NCC(=O)N[C@@H](Cc1ccc(F)cc1)C(=O)NCC(=O)N[C@@H](Cc1c[nH]c2ccccc12)C(=O)OCc1cc(C(F)(F)F)cc(C(F)(F)F)c1 (H-Y[dA]G[Phe(4-F)]GW-{OBzl(3,5-(CF3)2)}) |  |  |  | 10 | 
C[C@@H](NC(=O)[C@@H](N)Cc1ccc(O)cc1)C(=O)NCC(=O)N[C@@H](Cc1ccccc1)C(=O)NCCC(=O)N[C@@H](Cc1c[nH]c2ccccc12)C(=O)OCc1cc(C(F)(F)F)cc(C(F)(F)F)c1 (H-Y[dA]GF[βAla]W-{OBzl(3,5-(CF3)2)}) |  |  |  | 250 | IC50 [8]: 13 nM
C[C@@H](NC(=O)[C@@H](N)Cc1ccc(O)cc1)C(=O)NCC(=O)N[C@@H](Cc1ccc(F)cc1)C(=O)OCc1cc(C(F)(F)F)cc(C(F)(F)F)c1 | 78 | 58 | 230 | 52 | Ki [1]: 56 nM; EC50 [3]: 6.7 nM; IC50 [8]: 180 nM; IC50 (Mu-type opioid receptor [7]): 210 nM
C[C@@H](NC(=O)[C@@H](N)Cc1ccc(O)cc1)C(=O)N[C@@H](Cc1c[nH]c2ccccc12)C(=O)OCc1cc(C(F)(F)F)cc(C(F)(F)F)c1 | 36 | 26 | 2.9 | 49 | Ratio Ki [2]: 1.8; EC50 (Mu-type opioid receptor [9]): 170 nM; inhibition [10]: 5.5%; inhibition [11]: 3.3%; Ratio Ki [5]: 730
Cc1cc(O)cc(C)c1C[C@H](N)C(=O)N[C@H](C)C(=O)N[C@@H](Cc1c[nH]c2ccccc12)C(=O)OCc1cc(C(F)(F)F)cc(C(F)(F)F)c1 |  |  |  | 110 | EC50 [3]: 12 nM
C[C@@H](NC(=O)[C@@H](N)Cc1ccc(O)cc1)C(=O)NCC(=O)N[C@@H](Cc1ccccc1)C(=O)N[C@@H](Cc1c[nH]c2ccccc12)C(=O)OCc1cc(C(F)(F)F)cc(C(F)(F)F)c1 (H-Y[dA]GFW-{OBzl(3,5-(CF3)2)}) |  | 14 |  | 38 | 
Cc1cc(O)cc(C)c1C[C@H](N)C(=O)N[C@H](C)C(=O)N[C@@H](Cc1c[nH]c2ccccc12)C(=O)NCc1cc(C(F)(F)F)cc(C(F)(F)F)c1 | 50 |  |  | 22 | 
